The source made the active and inactive calls.
Columns and labels:
Mus musculus [1] = assay: Reversal of scopolamine-induced cognitive deficit in Kunming mouse assessed as longer latency time at 6.6 mg/kg, po administered 1 hr before training trial measured at 24 hrs after training trial by passive avoidance test; assay type: functional
Method in brief: (§1)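 Kunming mice, 18–22 g, six weeks old, either sex, n=10 per group. Compound given p.o. 1 h before training; scopolamine 3 mg/kg i.p. 30 min later. Training used a 0.5 mA, 2 s foot shock on stepping down; step-down latency measured 24 h later, 300 s cut-off. Mean ± SEM; one-way ANOVA with t test.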

[2] = Metal chelating activity of the compound assessed as formation of zinc-compound complex in methanol solution at 37.5 uM after 30 mins by UV-vis spectrometry; assay type: physicochemical; settings: 0.5 h
Method in brief: (§2)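 UV absorption (200–500 nm) of compound recorded with or without CuCl2, FeSO4, ZnCl2 or AlCl3 after 30 min incubation at room temperature.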

[3] = target: Amyloid-beta precursor protein (Homo sapiens) (UniProt P05067); assay: Inhibition of Cu2+-induced amyloid beta (1 to 42) (unknown origin) aggregation at 10 uM after 24 hrs by thioflavin-T based fluorescence assay
Amyloid-beta precursor protein (Homo sapiens), sequence (P05067 whole entry): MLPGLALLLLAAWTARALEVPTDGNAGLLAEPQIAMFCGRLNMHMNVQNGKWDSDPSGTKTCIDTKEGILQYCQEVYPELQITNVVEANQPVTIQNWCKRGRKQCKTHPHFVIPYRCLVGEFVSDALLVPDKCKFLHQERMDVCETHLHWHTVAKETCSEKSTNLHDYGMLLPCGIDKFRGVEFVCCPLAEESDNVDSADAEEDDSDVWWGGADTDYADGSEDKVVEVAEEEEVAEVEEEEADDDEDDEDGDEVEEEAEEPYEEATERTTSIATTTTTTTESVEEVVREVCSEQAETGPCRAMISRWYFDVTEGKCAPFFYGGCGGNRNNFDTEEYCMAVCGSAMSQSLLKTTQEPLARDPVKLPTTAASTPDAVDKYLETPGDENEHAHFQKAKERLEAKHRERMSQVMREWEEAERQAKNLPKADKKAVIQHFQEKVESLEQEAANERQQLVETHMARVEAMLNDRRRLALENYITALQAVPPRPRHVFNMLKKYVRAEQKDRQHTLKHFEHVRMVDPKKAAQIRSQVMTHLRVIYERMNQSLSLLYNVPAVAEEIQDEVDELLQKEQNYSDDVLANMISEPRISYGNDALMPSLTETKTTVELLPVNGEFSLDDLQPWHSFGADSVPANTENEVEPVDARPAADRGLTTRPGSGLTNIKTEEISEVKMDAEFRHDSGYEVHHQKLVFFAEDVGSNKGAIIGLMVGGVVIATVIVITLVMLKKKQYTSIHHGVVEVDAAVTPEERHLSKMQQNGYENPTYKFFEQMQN
Method in brief: (§3)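 Aβ1-42 (25 μM final) plus Cu2+ (25 μM final) in HEPES (20 mM, pH 6.6, 150 mM NaCl), ±compound, incubated 24 h at 37 °C.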

[4] = Metal chelating activity of the compound assessed as formation of iron-compound complex in methanol solution at 37.5 uM after 30 mins by UV-vis spectrometry; assay type: physicochemical; settings: 0.5 h; method in brief: as §2
[5] = Neuroprotective activity against H2O2-induced cell injury in rat PC12 cells assessed as cell viability at 1 uM treated with compound for 24 hrs prior to H2O2 addition for 2 hrs by MTT assay (reference value: 56.1%); assay type: functional; settings: PC-12, read-out: Activity
[6] = Metal chelating activity of the compound assessed as formation of copper-compound complex in methanol solution at 37.5 uM after 30 mins by UV-vis spectrometry; assay type: physicochemical; settings: 0.5 h; method in brief: as §2
Acetylcholinesterase [7] = target: Acetylcholinesterase (Homo sapiens, UniProt P22303); assay: Inhibition of AChE in human erythrocytes using acetylthiocholine iodide as substrate after 15 mins by Ellman's method; assay type: cell-based
Acetylcholinesterase (Homo sapiens, UniProt P22303), sequence (P22303 whole entry): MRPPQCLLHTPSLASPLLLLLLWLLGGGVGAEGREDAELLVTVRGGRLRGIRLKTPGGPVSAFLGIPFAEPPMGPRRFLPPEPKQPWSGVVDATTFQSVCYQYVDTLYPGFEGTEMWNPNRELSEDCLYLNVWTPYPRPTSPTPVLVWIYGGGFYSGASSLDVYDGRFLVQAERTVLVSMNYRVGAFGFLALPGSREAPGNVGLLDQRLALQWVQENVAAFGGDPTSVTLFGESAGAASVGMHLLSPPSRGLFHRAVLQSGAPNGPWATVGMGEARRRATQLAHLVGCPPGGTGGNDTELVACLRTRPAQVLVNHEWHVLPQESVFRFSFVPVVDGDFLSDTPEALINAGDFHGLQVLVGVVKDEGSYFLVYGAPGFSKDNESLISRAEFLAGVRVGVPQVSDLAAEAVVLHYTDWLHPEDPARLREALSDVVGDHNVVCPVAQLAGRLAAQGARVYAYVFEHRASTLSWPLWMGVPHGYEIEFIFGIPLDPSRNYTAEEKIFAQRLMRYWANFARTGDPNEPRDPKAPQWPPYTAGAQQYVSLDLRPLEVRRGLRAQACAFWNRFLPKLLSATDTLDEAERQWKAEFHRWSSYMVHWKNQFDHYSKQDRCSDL

[8] = target: Amyloid-beta precursor protein (Homo sapiens) (UniProt P05067); assay: Inhibition of self-induced Abeta(1 to 42) (unknown origin) aggregation at 50 uM after 24 hrs by Thioflavin T-based fluorometric assay
Rattus norvegicus = species: Rattus norvegicus; assay: Selectivity index, ratio of IC50 for rat serum BuChE to IC50 for rat cortex AChE
[9] = target: Amyloid-beta precursor protein (Homo sapiens) (UniProt P05067); assay: Inhibition of Cu2+-induced amyloid beta (1 to 42) (unknown origin) aggregation at 5 uM after 24 hrs by thioflavin-T based fluorescence assay; method in brief: as §3
SH-SY5Y [10] = assay: Cytotoxicity against human SH-SY5Y cells assessed as cell viability up to 10 uM after 24 hrs by MTT assay; assay type: cell-based
Method in brief: (§4)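 SH-SY5Y human neuronal cells exposed to compound at 1, 10 and 100 μM for 24 h; viability read by MTT assay. Mean ± SEM of three independent experiments.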

Acetylcholinesterase [11] = target: Acetylcholinesterase (Electrophorus electricus, UniProt O42275); assay: Inhibition of electric eel AChE using acetylthiocholine iodide as substrate after 15 mins by Ellman's method
Acetylcholinesterase (Electrophorus electricus, UniProt O42275), sequence (O42275 whole entry): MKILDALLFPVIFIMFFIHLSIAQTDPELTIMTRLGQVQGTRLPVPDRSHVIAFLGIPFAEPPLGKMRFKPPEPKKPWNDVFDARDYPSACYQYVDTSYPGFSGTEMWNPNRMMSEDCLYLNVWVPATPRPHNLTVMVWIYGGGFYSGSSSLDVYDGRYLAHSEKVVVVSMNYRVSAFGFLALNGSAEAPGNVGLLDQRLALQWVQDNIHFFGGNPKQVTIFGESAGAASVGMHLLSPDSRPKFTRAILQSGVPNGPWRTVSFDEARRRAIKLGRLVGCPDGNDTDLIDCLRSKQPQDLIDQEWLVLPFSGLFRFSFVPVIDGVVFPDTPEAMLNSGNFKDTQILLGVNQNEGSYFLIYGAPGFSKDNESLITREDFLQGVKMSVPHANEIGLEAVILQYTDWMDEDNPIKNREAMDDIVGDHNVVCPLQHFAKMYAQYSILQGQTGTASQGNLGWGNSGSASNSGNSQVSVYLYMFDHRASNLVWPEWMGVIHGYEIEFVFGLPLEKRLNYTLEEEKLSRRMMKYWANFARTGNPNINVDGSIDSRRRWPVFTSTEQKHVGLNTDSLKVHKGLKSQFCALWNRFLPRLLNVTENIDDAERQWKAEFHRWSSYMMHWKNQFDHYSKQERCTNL

SH-SY5Y [12] = assay: Cytotoxicity against human SH-SY5Y cells assessed as reduction in cell viability at 100 uM after 24 hrs by MTT assay; assay type: cell-based; method in brief: as §4
[13] = target: Amyloid-beta precursor protein (Homo sapiens) (UniProt P05067); assay: Inhibition of self-induced Abeta(1 to 42) (unknown origin) aggregation at 12.5 uM after 24 hrs by Thioflavin T-based fluorometric assay
[14] = target: Amyloid-beta precursor protein (Homo sapiens) (UniProt P05067); assay: Inhibition of Cu2+-induced amyloid beta (1 to 42) (unknown origin) aggregation at 25 uM after 24 hrs by thioflavin-T based fluorescence assay
Method in brief: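 Aβ1-42 (25 µM final) in HEPES 20 mM, pH 6.6, 150 mM NaCl, exposed to Cu2+ (25 µM final) with or without test agent (25 µM), 37°C for 24 h in sealed wells.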

[15] = Metal chelating activity of the compound assessed as formation of aluminium-compound complex in methanol solution at 37.5 uM after 30 mins by UV-vis spectrometry; assay type: physicochemical; settings: 0.5 h; method in brief: as §2
[16] = target: Amyloid-beta precursor protein (Homo sapiens) (UniProt P05067); assay: Disaggregation of Cu2+-induced amyloid beta (1 to 42) (unknown origin) at 25 uM after 24 hrs by thioflavin T fluorescence method
Method in brief: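 Aβ1-42 (25 μM final) preincubated with Cu2+ (25 μM final) in HEPES (20 mM, pH 6.6, 150 mM NaCl) at 37 °C for 24 h to form fibrils. Compound (25 μM final) then added for a further 24 h at 37 °C, wells sealed. 5 μM ThT in 50 mM glycine-NaOH pH 8.5 added; ex 446/em 490 nm; triplicate.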

Mus musculus [17] = assay: Reversal of scopolamine-induced cognitive deficit in Kunming mouse assessed as longer latency time at 0.66 mg/kg, po administered 1 hr before training trial measured at 24 hrs after training trial by passive avoidance test; assay type: functional, organism-based; method in brief: as §1
[18] = Inhibition of BuChE in rat serum using butyrylthiocholine iodide as substrate after 15 mins by Ellman's method; settings: 0.25 h
Method in brief: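 Rat serum (25%, 10 µL) in 100 µL with 1 mmol/L butyrylthiocholine iodide stock, pH 7.4 phosphate buffer and graded inhibitor levels, 37°C for 15 min; DTNB (0.2%) then added and absorbance read at 405 nm.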

[19] = Metal chelating activity of the compound assessed as formation of copper-compound complex at ratio of 1:1 in methanol solution at 37.5 uM by molar ratio method; assay type: physicochemical
Method in brief: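 Molar ratio titration: compound in methanol (37.5 μM final) titrated with CuCl2 (Cu2+ 7.5–93.75 μM final). Spectra corrected by numerical subtraction of CuCl2 and compound at matching concentrations; absorbance at 337 nm plotted against mole fraction of compound to give stoichiometry.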

Acetylcholinesterase [20] = target: T1, Acetylcholinesterase (Rattus norvegicus, UniProt P37136); assay: Inhibition of AChE in rat cortex using acetylthiocholine iodide as substrate after 15 mins by Ellman's method
T1 sequence (P37136 whole entry): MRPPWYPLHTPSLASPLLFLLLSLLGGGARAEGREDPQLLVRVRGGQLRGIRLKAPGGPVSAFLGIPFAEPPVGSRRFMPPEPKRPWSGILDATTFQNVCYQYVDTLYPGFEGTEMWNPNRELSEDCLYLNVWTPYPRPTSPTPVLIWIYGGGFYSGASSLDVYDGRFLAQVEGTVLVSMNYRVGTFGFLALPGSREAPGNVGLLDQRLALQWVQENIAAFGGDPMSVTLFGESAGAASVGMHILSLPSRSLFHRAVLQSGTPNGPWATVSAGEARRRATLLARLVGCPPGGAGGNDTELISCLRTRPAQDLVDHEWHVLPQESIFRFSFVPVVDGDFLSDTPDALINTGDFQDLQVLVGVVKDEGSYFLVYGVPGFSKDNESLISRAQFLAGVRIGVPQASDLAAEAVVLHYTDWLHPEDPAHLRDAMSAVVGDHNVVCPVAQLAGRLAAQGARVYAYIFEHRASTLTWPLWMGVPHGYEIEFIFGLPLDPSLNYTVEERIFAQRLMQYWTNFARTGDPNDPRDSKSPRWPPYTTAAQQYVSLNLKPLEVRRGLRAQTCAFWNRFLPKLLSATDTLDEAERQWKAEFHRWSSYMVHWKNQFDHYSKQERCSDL

[21] = Neuroprotective activity against H2O2-induced cell injury in rat PC12 cells assessed as cell viability at 10 uM treated with compound for 24 hrs prior to H2O2 addition for 2 hrs by MTT assay (reference value: 56.1%); assay type: functional; settings: PC-12, read-out: Activity
[22] = target: Amyloid-beta precursor protein (Homo sapiens) (UniProt P05067); assay: Inhibition of self-induced Abeta(1 to 42) (unknown origin) aggregation at 25 uM after 24 hrs by Thioflavin T-based fluorometric assay
Method in brief: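 HFIP-pretreated Aβ1-42 (25 µM final) incubated alone or with test agent (25 µM) in 50 mM phosphate buffer pH 7.4, 37°C for 24 h in sealed wells.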

Mus musculus [23] = assay: Reversal of scopolamine-induced cognitive deficit in Kunming mouse assessed as longer latency time at 19.8 mg/kg, po administered 1 hr before training trial measured at 24 hrs after training trial by passive avoidance test; assay type: functional; method in brief: as §1
[24] = target: Amyloid-beta precursor protein (Homo sapiens) (UniProt P05067); assay: Inhibition of Cu2+-induced amyloid beta (1 to 42) (unknown origin) aggregation after 24 hrs by transmission electron microscopy
Method in brief: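 Aβ1-42 (25 μM) diluted in HEPES (20 mM, pH 6.6, 150 mM NaCl) and treated with one equivalent of Cu2+ for 2 min at room temperature, then incubated ±compound for 24 h at 37 °C. Samples on carbon-coated grids for 2 min, washed twice with water, negatively stained 2 min with 2% phosphomolybdic acid, imaged by TEM.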

Question: Which Time (Mus musculus [1]) does the source give for `CCN(CCCCOc1ccc(-c2cc(=O)c3c(O)c(OC)c(OC)cc3o2)cc1)Cc1ccccc1OC` here?
Answer: 136.2 s

Question: And the Activity [2]?
Answer: Not Active

Question: And the inhibition [3]?
Answer: 64.6%

Question: What about the Activity [4] of the same compound?
Answer: Not Active

Question: And the viability at 1 µM [5]?
Answer: 65.9%

Question: And the Activity [6]?
Answer: Active

Question: And the IC50 (Acetylcholinesterase [7])?
Answer: 250 nM

Question: And the inhibition [8]?
Answer: 87.2%

Question: What about the Ratio IC50 (Rattus norvegicus) of the same compound?
Answer: 100

Question: And the inhibition [9]?
Answer: 46.5%

Question: What about the Activity (SH-SY5Y [10]) of the same compound?
Answer: Non-toxic

Question: What about the IC50 (Acetylcholinesterase [11]) of the same compound?
Answer: 850 nM

Question: And the Activity (SH-SY5Y [12])?
Answer: 80%

Question: And the inhibition [13]?
Answer: 43.5%

Question: What about the inhibition [14] of the same compound?
Answer: 85.7%

Question: And the Activity [15]?
Answer: Active

Question: And the inhibition [16]?
Answer: 81.3%

Question: What about the Activity (Mus musculus [17]) of the same compound?
Answer: inactive

Question: And the IC50 [18]?
Answer: 62000 nM

Question: And the Activity [19]?
Answer: Active

Question: What about the IC50 (Acetylcholinesterase [20]) of the same compound?
Answer: 620 nM

Question: And the viability at 10 µM [21]?
Answer: 75.1%

Question: And the inhibition [22]?
Answer: 69.1%

Question: And the Time (Mus musculus [23])?
Answer: 118.2 s

Question: And the inhibition [24]?
Answer: Active
